Measurements reported in ChEMBL document CHEMBL5390295, “Isolinderalactone Ameliorates the Pathology of Alzheimer's Disease by Inhibiting the JNK Signaling Pathway” (2023).
The source made the active and inactive calls.

Tests used:
Assay type in all cases: functional, organism-based
[1] = system: Mus musculus; experiment: Anti-alzheimer activity against APP/PS1 dE9 double transgenic mouse model assessed as improvement in exploratory behavior at 1 to 10 mg/kg, ip administered once daily for 30 consecutive days measured on day 1 by novel object recognition test; conditions: dose 1-10 mg/kg, time 31.0 day
Outline: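 Same mouse cohort and ip PBS dosing schedule (1 or 10 mg/kg; donepezil 5 mg/kg). Novel object recognition: two objects, 5 min session, with exploration frequency and duration scored within 2–3 cm of objects. After 24 h one object was replaced by a novel object and a second 5 min session was recorded.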

[2] = system: Mus musculus; experiment: Anti-alzheimer activity against APP/PS1 dE9 double transgenic mouse model assessed as decrease in escape latency at 10 mg/kg, ip administered once daily for 30 consecutive day measured on day 5 by morris water maze test; conditions: time 35.0 day
Outline: (§1)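 Female APP/PS1 mice, 10 months old, about 30 g, 10 per group. Dosing was intraperitoneal in 1× PBS, once daily for one month (1 or 10 mg/kg test; 5 mg/kg donepezil). WT and untreated APP/PS1 controls got PBS. Morris water maze: training days 1–4, averaged escape latency. Day-5 probe trial ran 60 s with the platform removed, recording platform crossings and time per quadrant. Mean ± SEM.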

[3] = system: Mus musculus; experiment: Anti-alzheimer activity against APP/PS1 dE9 double transgenic mouse model assessed as increase in time spent in the target quadrant at 10 mg/kg, ip administered once daily for 30 consecutive days measured on day 5 by morris water maze test; conditions: time 35.0 day; outline: as §1
[4] = system: Mus musculus; experiment: Anti-alzheimer activity in hippocampus of APP/PS1 dE9 double transgenic mouse model assessed as decrease in the level of Bax at 10 mg/kg, ip administered once daily for 30 consecutive days by Western blot analysis; conditions: time 30.0 day
Outline: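 Hippocampal homogenates from dosed APP/PS1 mice were extracted in RIPA and protein measured by BCA. Samples were run by SDS electrophoresis, transferred to 0.22 μm PVDF for 90 min, blocked with 5% BSA in TBST for 2 h at RT, and probed with primaries 1:1000 overnight at 4 °C. HRP secondary was applied for 2 h at RT.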

Measured: Activity

C=C[C@@]1(C)Cc2occ(C)c2[C@@H]2OC(=O)C(=C)[C@@H]21 [ISOLINDERALACTONE]
active: all assays above
